Measurements published in ChEMBL document CHEMBL1687778, “Genetic determinants involved in the susceptibility of Pseudomonas aeruginosa to beta-lactam antibiotics” (2010).
Converted amounts (≈) assume the structure as drawn.

Experiments:
Type in all cases: functional
Pseudomonas aeruginosa [1] = assay: Antimicrobial activity against Pseudomonas aeruginosa PA14 PA0011 harboring mutation in putative 2-OH-lauroyltransferase by Etest method
Outline: (§1)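 Overnight LB cultures (37°C) diluted in sterile 0.85% NaCl to about 1 × 10^7 CFU/ml. 100 µl spread on Mueller-Hinton agar, one Etest strip per plate, 18 h at 37°C. Ceftazidime, imipenem and meropenem tested. Wild-type PA14 plate included in each set. Each mutant verified in triplicate.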

Pseudomonas aeruginosa [2] = assay: Antimicrobial activity against Pseudomonas aeruginosa PA14 PA14_43090 harboring mutation in hypothetical protein by Etest method; outline: as §1
Pseudomonas aeruginosa [3] = assay: Antimicrobial activity against Pseudomonas aeruginosa PA14 PA0479 harboring mutation in putative transcriptional regulator, LysR family by Etest method; outline: as §1
Pseudomonas aeruginosa [4] = assay: Antimicrobial activity against Pseudomonas aeruginosa PA14 PA2615 harboring ftsK mutant gene by Etest method; outline: as §1
Pseudomonas aeruginosa [5] = assay: Antimicrobial activity against Pseudomonas aeruginosa PA14 PA2128 harboring cupA1 mutant gene by Etest method; outline: as §1
Pseudomonas aeruginosa [6] = assay: Antimicrobial activity against Pseudomonas aeruginosa PA14 PA1195 harboring mutation in putative dimethylarginine dimethylaminohydrolase by Etest method; outline: as §1
Pseudomonas aeruginosa [7] = assay: Antimicrobial activity against Pseudomonas aeruginosa PA14 PA4753 harboring mutation in putative RNA-binding protein by Etest method
Outline: (§2)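 Etest MIC. Overnight LB cultures at 37°C were diluted in sterile 0.85% NaCl to about 1 × 10^7 CFU/ml. 100 µl was spread on Mueller-Hinton agar, one strip was placed per plate, and plates were incubated at 37°C for 18 h. Equal cell numbers were seeded per plate, and results were verified in triplicate. PA14 wild type was included in each set as a susceptibility control.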

Pseudomonas aeruginosa [8] = assay: Antimicrobial activity against Pseudomonas aeruginosa PA14 PA4069 harboring mutation in putative dTDP-4-rhamnose reductase-related protein by Etest method; outline: as §2
Pseudomonas aeruginosa [9] = assay: Antimicrobial activity against Pseudomonas aeruginosa PA14 PA5443 harboring uvrD mutant gene by Etest method; outline: as §2
Pseudomonas aeruginosa [10] = assay: Antimicrobial activity against Pseudomonas aeruginosa PA14 PA5038 harboring aroB mutant gene by Etest method; outline: as §2
Pseudomonas aeruginosa [11] = assay: Antimicrobial activity against Pseudomonas aeruginosa PA14 PA14_59780 harboring rcsC mutant gene by Etest method; outline: as §1
Pseudomonas aeruginosa [12] = assay: Antimicrobial activity against Pseudomonas aeruginosa PA14 PA3433 harboring mutation in putative transcriptional regulator, LysR family by Etest method; outline: as §2
Pseudomonas aeruginosa [13] = assay: Antimicrobial activity against Pseudomonas aeruginosa PA14 PA5001 harboring mutation in conserved hypothetical protein by Etest method; outline: as §2
Pseudomonas aeruginosa [14] = assay: Antimicrobial activity against Pseudomonas aeruginosa PA14 PA14_07490/07510 harboring mutation in intergenic region by Etest method; outline: as §1
Pseudomonas aeruginosa [15] = assay: Antimicrobial activity against Pseudomonas aeruginosa PA14 PA3978 harboring mutation in hypothetical protein by Etest method; outline: as §2
Pseudomonas aeruginosa [16] = assay: Antimicrobial activity against Pseudomonas aeruginosa PA14 PA14_23430 harboring mutation in putative heparinase by Etest method; outline: as §1
Pseudomonas aeruginosa [17] = assay: Antimicrobial activity against Pseudomonas aeruginosa PA14 PA3520 harboring mutation in putative periplasmic metal-binding protein by Etest method; outline: as §2
Pseudomonas aeruginosa [18] = assay: Antimicrobial activity against Pseudomonas aeruginosa PA14 PA5366 harboring pstB mutant gene by Etest method; outline: as §2
Pseudomonas aeruginosa [19] = assay: Antimicrobial activity against Pseudomonas aeruginosa PA14 PA0503 harboring mutation in Putative biotin synthesis protein BioC by Etest method; outline: as §1
Pseudomonas aeruginosa [20] = assay: Antimicrobial activity against Pseudomonas aeruginosa PA14 PA3145 harboring wbpL mutant gene by Etest method; outline: as §1
Pseudomonas aeruginosa [21] = assay: Antimicrobial activity against Pseudomonas aeruginosa PA14 PA3667 harboring mutation in putative cysteine sulfinate desulfinase by Etest method; outline: as §2
Pseudomonas aeruginosa [22] = assay: Antimicrobial activity against Pseudomonas aeruginosa PA14 PA5130 harboring mutation in putative rhodanese-like domain protein by Etest method; outline: as §2
Pseudomonas aeruginosa [23] = assay: Antimicrobial activity against Pseudomonas aeruginosa PA14 PA0420 harboring bioA mutant gene by Etest method; outline: as §1
Pseudomonas aeruginosa [24] = assay: Antimicrobial activity against Pseudomonas aeruginosa PA14 PA1483 harboring cycH mutant gene by Etest method; outline: as §1
Pseudomonas aeruginosa [25] = assay: Antimicrobial activity against Pseudomonas aeruginosa PA14 PA3247 harboring mutation in putative aspartyl aminopeptidase by Etest method; outline: as §1
Pseudomonas aeruginosa [26] = assay: Antimicrobial activity against Pseudomonas aeruginosa PA14 PA4550 harboring fimU mutant gene by Etest method; outline: as §2
Pseudomonas aeruginosa [27] = assay: Antimicrobial activity against Pseudomonas aeruginosa PA14 PA3141 harboring wbpM mutant gene by Etest method; outline: as §1
Pseudomonas aeruginosa [28] = assay: Antimicrobial activity against Pseudomonas aeruginosa PA14 PA4748 harboring tpiA mutant gene by Etest method; outline: as §2
Pseudomonas aeruginosa [29] = assay: Antimicrobial activity against Pseudomonas aeruginosa PA14 PA2621 harboring clpS mutant gene by Etest method; outline: as §1
Pseudomonas aeruginosa [30] = assay: Antimicrobial activity against Pseudomonas aeruginosa PA14 PA2487 harboring mutation in hypothetical protein by Etest method; outline: as §1
Pseudomonas aeruginosa [31] = assay: Antimicrobial activity against Pseudomonas aeruginosa PA14 PA5174 harboring mutation in putative beta-ketoacyl synthase by Etest method; outline: as §2
Pseudomonas aeruginosa [32] = assay: Antimicrobial activity against Pseudomonas aeruginosa PA14 PA4527 harboring pilC mutant gene by Etest method; outline: as §2
Pseudomonas aeruginosa [33] = assay: Antimicrobial activity against Pseudomonas aeruginosa PA14 PA14_06490 harboring mutation in hypothetical protein by Etest method; outline: as §1
Pseudomonas aeruginosa [34] = assay: Antimicrobial activity against Pseudomonas aeruginosa PA14 PA3620 harboring mutS mutant gene by Etest method; outline: as §2
Pseudomonas aeruginosa [35] = assay: Antimicrobial activity against Pseudomonas aeruginosa PA14 PA4946 harboring mutL mutant gene by Etest method; outline: as §2
Pseudomonas aeruginosa [36] = assay: Antimicrobial activity against Pseudomonas aeruginosa PA14 PA3704 harboring wspE mutant gene by Etest method; outline: as §2
Pseudomonas aeruginosa [37] = assay: Antimicrobial activity against Pseudomonas aeruginosa PA14 PA5192 harboring pckA mutant gene by Etest method; outline: as §2
Pseudomonas aeruginosa [38] = assay: Antimicrobial activity against Pseudomonas aeruginosa PA14 PA5003 harboring mutation in conserved hypothetical protein by Etest method; outline: as §2
Pseudomonas aeruginosa [39] = assay: Antimicrobial activity against Pseudomonas aeruginosa PA14 PA14_23420 harboring mutation in putative zinc-binding dehydrogenase by Etest method; outline: as §1
Pseudomonas aeruginosa [40] = assay: Antimicrobial activity against Pseudomonas aeruginosa PA14 PA1348 harboring mutation in conserved hypothetical protein by Etest method; outline: as §1
Pseudomonas aeruginosa [41] = assay: Antimicrobial activity against Pseudomonas aeruginosa PA14 PA4393 harboring mutation in putative permease by Etest method; outline: as §2
Pseudomonas aeruginosa [42] = assay: Antimicrobial activity against Pseudomonas aeruginosa PA14 PA0958 harboring oprD mutant gene by Etest method; outline: as §1
Pseudomonas aeruginosa [43] = assay: Antimicrobial activity against Pseudomonas aeruginosa PA14 PA4007 harboring proA mutant gene by Etest method; outline: as §2
Pseudomonas aeruginosa [44] = assay: Antimicrobial activity against Pseudomonas aeruginosa PA14 PA0402 harboring pyrB mutant gene by Etest method; outline: as §1
Pseudomonas aeruginosa [45] = assay: Antimicrobial activity against Pseudomonas aeruginosa PA14 PA3818 harboring suhB mutant gene by Etest method; outline: as §2
Pseudomonas aeruginosa [46] = assay: Antimicrobial activity against Pseudomonas aeruginosa PA14 PA4088 harboring mutation in putative aminotransferase by Etest method; outline: as §2
Pseudomonas aeruginosa [47] = assay: Antimicrobial activity against Pseudomonas aeruginosa PA14 PA1553 harboring mutation in putative cytochrome c oxidase, cbb3 type, subunit II by Etest method; outline: as §1

Q: Which MIC (Pseudomonas aeruginosa [1]) does the source give for `C[C@@H](O)[C@H]1C(=O)N2C(C(=O)O)=C(S[C@@H]3CN[C@H](C(=O)N(C)C)C3)[C@H](C)[C@H]12` [MEROPENEM] here?
A: Its MIC is 0.125 µg/mL (≈ 0.326 µM).

Q: What about the MIC (Pseudomonas aeruginosa [2]) of the same compound?
A: Its MIC is 0.125 µg/mL (≈ 0.326 µM).

Q: And the MIC (Pseudomonas aeruginosa [3])?
A: Its MIC is 0.047 µg/mL (≈ 0.123 µM).

Q: What about the MIC (Pseudomonas aeruginosa [4]) of the same compound?
A: The MIC was 0.064 µg/mL (≈ 0.167 µM).

Q: What about the MIC (Pseudomonas aeruginosa [5]) of the same compound?
A: The MIC was 0.125 µg/mL (≈ 0.326 µM).

Q: And the MIC (Pseudomonas aeruginosa [6])?
A: Its MIC is 0.125 µg/mL (≈ 0.326 µM).

Q: And the MIC (Pseudomonas aeruginosa [7])?
A: The MIC was 0.064 µg/mL (≈ 0.167 µM).

Q: What about the MIC (Pseudomonas aeruginosa [8]) of the same compound?
A: The MIC was 0.064 µg/mL (≈ 0.167 µM).

Q: What about the MIC (Pseudomonas aeruginosa [9]) of the same compound?
A: The MIC was 0.094 µg/mL (≈ 0.245 µM).

Q: What about the MIC (Pseudomonas aeruginosa [10]) of the same compound?
A: Its MIC is 0.25 µg/mL (≈ 0.652 µM).

Q: What about the MIC (Pseudomonas aeruginosa [11]) of the same compound?
A: The MIC was 0.125 µg/mL (≈ 0.326 µM).

Q: And the MIC (Pseudomonas aeruginosa [12])?
A: The MIC was 0.125 µg/mL (≈ 0.326 µM).

Q: And the MIC (Pseudomonas aeruginosa [13])?
A: The MIC was 0.38 µg/mL (≈ 0.991 µM).

Q: What about the MIC (Pseudomonas aeruginosa [14]) of the same compound?
A: The MIC was 0.094 µg/mL (≈ 0.245 µM).

Q: What about the MIC (Pseudomonas aeruginosa [15]) of the same compound?
A: Its MIC is 0.125 µg/mL (≈ 0.326 µM).

Q: And the MIC (Pseudomonas aeruginosa [16])?
A: The MIC was 0.125 µg/mL (≈ 0.326 µM).

Q: And the MIC (Pseudomonas aeruginosa [17])?
A: Its MIC is 0.38 µg/mL (≈ 0.991 µM).

Q: And the MIC (Pseudomonas aeruginosa [18])?
A: The MIC was 0.125 µg/mL (≈ 0.326 µM).

Q: What about the MIC (Pseudomonas aeruginosa [19]) of the same compound?
A: The MIC was 0.125 µg/mL (≈ 0.326 µM).

Q: What about the MIC (Pseudomonas aeruginosa [20]) of the same compound?
A: The MIC was 0.094 µg/mL (≈ 0.245 µM).

Q: And the MIC (Pseudomonas aeruginosa [21])?
A: The MIC was 0.125 µg/mL (≈ 0.326 µM).

Q: And the MIC (Pseudomonas aeruginosa [22])?
A: The MIC was 0.125 µg/mL (≈ 0.326 µM).

Q: And the MIC (Pseudomonas aeruginosa [23])?
A: The MIC was 0.094 µg/mL (≈ 0.245 µM).

Q: And the MIC (Pseudomonas aeruginosa [24])?
A: The MIC was 0.125 µg/mL (≈ 0.326 µM).

Q: What about the MIC (Pseudomonas aeruginosa [25]) of the same compound?
A: The MIC was 0.125 µg/mL (≈ 0.326 µM).

Q: What about the MIC (Pseudomonas aeruginosa [26]) of the same compound?
A: The MIC was 0.125 µg/mL (≈ 0.326 µM).

Q: And the MIC (Pseudomonas aeruginosa [27])?
A: The MIC was 0.125 µg/mL (≈ 0.326 µM).

Q: And the MIC (Pseudomonas aeruginosa [28])?
A: Its MIC is 0.25 µg/mL (≈ 0.652 µM).

Q: What about the MIC (Pseudomonas aeruginosa [29]) of the same compound?
A: Its MIC is 0.19 µg/mL (≈ 0.495 µM).

Q: And the MIC (Pseudomonas aeruginosa [30])?
A: The MIC was 0.125 µg/mL (≈ 0.326 µM).

Q: And the MIC (Pseudomonas aeruginosa [31])?
A: Its MIC is 0.125 µg/mL (≈ 0.326 µM).

Q: And the MIC (Pseudomonas aeruginosa [32])?
A: The MIC was 0.125 µg/mL (≈ 0.326 µM).

Q: What about the MIC (Pseudomonas aeruginosa [33]) of the same compound?
A: Its MIC is 0.125 µg/mL (≈ 0.326 µM).

Q: And the MIC (Pseudomonas aeruginosa [34])?
A: The MIC was 0.125 µg/mL (≈ 0.326 µM).

Q: What about the MIC (Pseudomonas aeruginosa [35]) of the same compound?
A: Its MIC is 0.094 µg/mL (≈ 0.245 µM).

Q: And the MIC (Pseudomonas aeruginosa [36])?
A: Its MIC is 0.25 µg/mL (≈ 0.652 µM).

Q: And the MIC (Pseudomonas aeruginosa [37])?
A: Its MIC is 0.25 µg/mL (≈ 0.652 µM).

Q: What about the MIC (Pseudomonas aeruginosa [38]) of the same compound?
A: Its MIC is 0.25 µg/mL (≈ 0.652 µM).

Q: What about the MIC (Pseudomonas aeruginosa [39]) of the same compound?
A: Its MIC is 0.125 µg/mL (≈ 0.326 µM).

Q: And the MIC (Pseudomonas aeruginosa [40])?
A: Its MIC is 0.5 µg/mL (≈ 1.3 µM).

Q: And the MIC (Pseudomonas aeruginosa [41])?
A: The MIC was 0.19 µg/mL (≈ 0.495 µM).

Q: And the MIC (Pseudomonas aeruginosa [42])?
A: Its MIC is 1 µg/mL (≈ 2.61 µM).

Q: What about the MIC (Pseudomonas aeruginosa [43]) of the same compound?
A: The MIC was 0.125 µg/mL (≈ 0.326 µM).

Q: And the MIC (Pseudomonas aeruginosa [44])?
A: The MIC was 0.125 µg/mL (≈ 0.326 µM).

Q: And the MIC (Pseudomonas aeruginosa [45])?
A: Its MIC is 0.064 µg/mL (≈ 0.167 µM).

Q: What about the MIC (Pseudomonas aeruginosa [46]) of the same compound?
A: Its MIC is 0.125 µg/mL (≈ 0.326 µM).

Q: And the MIC (Pseudomonas aeruginosa [47])?
A: Its MIC is 0.125 µg/mL (≈ 0.326 µM).
